In brackets after ≈: the same amount, converted by molar mass.
Assays:
Assay type in all cases: functional
Escherichia coli = experiment: Antimicrobial activity against Escherichia coli NCTC 9002 after 24 hrs by microdilution technique; conditions: NCTC 9002, 24 h
In short: (§1)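 Bacteria were grown on nutrient agar at 37 °C for 24 h. Fresh suspensions were standardized to 10^5 CFU per 100 µL and added to microdilution wells. Compounds were dissolved in DMSO with an initial concentration of 500 µg/mL. Ampicillin served as the positive control, with a DMSO-alone check. Growth was read visually and the MIC recorded.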

[1] = tested on: Trichophyton mentagrophytes; experiment: Antimicrobial activity against Trichophyton mentagrophytes NCPF 224 after 10 days by microdilution technique; conditions: 240 h
In short: (§2)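 Dermatophytes were grown on Sabouraud's dextrose agar at 26 °C for 10 days. Fresh inocula were standardized to 10^4 CFU per 100 µL for broth microdilution against compound in DMSO (initial 500 µg/mL). Plates were kept at 26 °C for 10 days and inspected visually every day, and the MIC was recorded. Controls were ketoconazole and DMSO alone.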

Candida albicans = experiment: Antimicrobial activity against Candida albicans after 24 hrs by microdilution technique
In short: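 Yeast was cultured on Sabouraud's dextrose agar at 30 °C for 24 h. A fresh suspension was standardized to 10^4 CFU per 100 µL and added to microdilution wells holding compound in DMSO (initial 500 µg/mL). Plates were incubated at 30 °C for 24 h and checked visually for growth to give the MIC. Controls were ketoconazole and DMSO alone.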

Nannizzia gypsea = experiment: Antimicrobial activity against Microsporum gypseum NCPF 40 after 10 days by microdilution technique; conditions: 240 h; in short: as §2
Staphylococcus aureus = experiment: Antimicrobial activity against Staphylococcus aureus NCIMB 9515 after 24 hrs by microdilution technique; in short: as §1
Pseudomonas aeruginosa = experiment: Antimicrobial activity against Pseudomonas aeruginosa NCIMB 10421 after 24 hrs by microdilution technique; in short: as §1
Cladosporium herbarum = experiment: Antimicrobial activity against Cladosporium herbarum after 10 days by microdilution technique; conditions: 240 h
In short: (§3)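 These plant-pathogenic Cladosporium strains were cultured on potato dextrose agar at 26 °C for 10 days. Suspensions were standardized to 10^4 CFU per 100 µL and tested by microdilution against compound dissolved in DMSO (initial 500 µg/mL). Plates were held at 26 °C for 10 days with daily visual growth checks, and the MIC was recorded. Controls were ketoconazole and DMSO alone.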

Bacillus subtilis = experiment: Antimicrobial activity against Bacillus subtilis NCTC 10073 after 24 hrs by microdilution technique; conditions: NCTC 10073, 24 h; in short: as §1
Trichophyton tonsurans = experiment: Antimicrobial activity against Trichophyton tonsurans EQ 4329 after 10 days by microdilution technique; conditions: 240 h; in short: as §2
[2] = tested on: Trichophyton interdigitale; experiment: Antimicrobial activity against Trichophyton interdigitale EQ 4115 after 10 days by microdilution technique; conditions: 240 h; in short: as §2
[3] = tested on: Cladosporium cladosporioides; experiment: Antimicrobial activity against Cladosporium cladosporioides IMI 299104 after 10 days by microdilution technique; conditions: 240 h; in short: as §3
Epidermophyton floccosum = experiment: Antimicrobial activity against Epidermophyton floccosum after 10 days by microdilution technique; conditions: 240 h; in short: as §2

MIC (Escherichia coli) | MIC [1] | MIC (Candida albicans) | MIC (Nannizzia gypsea) | MIC (Staphylococcus aureus) | MIC (Pseudomonas aeruginosa) | MIC (Cladosporium herbarum) | MIC (Bacillus subtilis) | MIC (Trichophyton tonsurans) | MIC [2] | MIC [3] | MIC (Epidermophyton floccosum) | SMILES
250 µg/mL (≈ 714 µM) | < 1.95 µg/mL | 7.8 µg/mL (≈ 22.3 µM) | 1.95 µg/mL (≈ 5.57 µM) | > 500 µg/mL | > 500 µg/mL | 15.6 µg/mL (≈ 44.5 µM) | > 500 µg/mL | 3.9 µg/mL (≈ 11.1 µM) | < 3.9 µg/mL | 7.8 µg/mL (≈ 22.3 µM) | > 1.95 µg/mL | O=C1[C@H](O)[C@]23C=CCN4CC=C5c6cc7c(cc6N1[C@@]5(CC2)[C@@H]43)OCO7
> 500 µg/mL | > 500 µg/mL | > 500 µg/mL | > 500 µg/mL | 125 µg/mL (≈ 388 µM) | > 500 µg/mL | > 500 µg/mL | 62.5 µg/mL (≈ 194 µM) | > 500 µg/mL | > 500 µg/mL | > 500 µg/mL | > 500 µg/mL | COc1ccc2c(c1)N1C(=O)C[C@]34C=CCN5CC[C@@H]2[C@@H](CC3)[C@]514 [ISOSCHIZOGALINE]
> 500 µg/mL | > 500 µg/mL | > 500 µg/mL | > 500 µg/mL | > 500 µg/mL | > 500 µg/mL | > 500 µg/mL | > 500 µg/mL | > 500 µg/mL | > 500 µg/mL | > 500 µg/mL | > 500 µg/mL | O=C1C[C@]23C=CCN4CC[C@H]5c6cc7c(cc6N1[C@@]5(CC2)[C@@H]43)OCO7 [SCHIZOZYGINE]

SMILES | MIC (Escherichia coli) | MIC [1] | MIC (Candida albicans) | MIC (Nannizzia gypsea) | MIC (Staphylococcus aureus) | MIC (Pseudomonas aeruginosa) | MIC (Cladosporium herbarum) | MIC (Bacillus subtilis) | MIC (Trichophyton tonsurans) | MIC [2] | MIC [3] | MIC (Epidermophyton floccosum)
CC1(C)S[C@@H]2[C@H](NC(=O)[C@H](N)c3ccccc3)C(=O)N2[C@H]1C(=O)O [AMPICILLIN] | 20 µg/mL (≈ 57.2 µM) | – | – | – | 12.5 µg/mL (≈ 35.8 µM) | 25 µg/mL (≈ 71.5 µM) | – | 12.5 µg/mL (≈ 35.8 µM) | – | – | – | –
CC(=O)N1CCN(c2ccc(OCC3COC(Cn4ccnc4)(c4ccc(Cl)cc4Cl)O3)cc2)CC1 (stereo not drawn) [KETOCONAZOLE] | – | 6.25 µg/mL (≈ 11.8 µM) | 25 µg/mL (≈ 47 µM) | 6.25 µg/mL (≈ 11.8 µM) | – | – | 50 µg/mL (≈ 94.1 µM) | – | 50 µg/mL (≈ 94.1 µM) | 25 µg/mL (≈ 47 µM) | 25 µg/mL (≈ 47 µM) | 25 µg/mL (≈ 47 µM)

— ChEMBL document CHEMBL1148127, “Antimicrobial activities of a new schizozygane indoline alkaloid from Schizozygia coffaeoides and the revised structure of isoschizogaline” (2002)
